An excerpt weighted towards active compounds, which were near 1.4% of everything screened.
Thrombin inh: thrombin (human) inhibition; P00734; alpha-thrombin, Boc-VPR-AMC fluorogenic substrate cleavage; inhibition, % at 5 µM; 0.26% of 220,000 active; AID 1046;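 active means inhibition at or above 40%; inactive means inhibition below 40%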;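 further: 0% = enzyme with no compound and 100% = wells without enzyme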
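Material: Human alpha-thrombin protein | Buffer or medium: pH 7.5 Tris-saline with Tween 20 | Reagent: Boc-VPR-AMC substrate, 15 µM final | Schedule: Reaction at ambient temperature | Detection: AMC fluorescence at 355 nm excitation and 460 nm emission | Evaluation: Percent inhibition scaled between no-compound controls and no-enzyme blanks | Controls: no-compound enzyme wells and no-enzyme blanks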
FXIa inh 1536: blocks human coagulation factor XIa protease activity; 0.14% of 220,000 active; inhibition, % at 5 µM; P03951; purified FXIa, Boc-Glu-Ala-Arg-AMC fluorogenic substrate;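 active means inhibition of at least 40%; inactive means inhibition below 40%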;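 further: fluorescence of freed AMC excited at 355 nm; 0% = enzyme without compound and 100% = no enzyme blank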
Target sequence (P03951 19-387 limits assumed): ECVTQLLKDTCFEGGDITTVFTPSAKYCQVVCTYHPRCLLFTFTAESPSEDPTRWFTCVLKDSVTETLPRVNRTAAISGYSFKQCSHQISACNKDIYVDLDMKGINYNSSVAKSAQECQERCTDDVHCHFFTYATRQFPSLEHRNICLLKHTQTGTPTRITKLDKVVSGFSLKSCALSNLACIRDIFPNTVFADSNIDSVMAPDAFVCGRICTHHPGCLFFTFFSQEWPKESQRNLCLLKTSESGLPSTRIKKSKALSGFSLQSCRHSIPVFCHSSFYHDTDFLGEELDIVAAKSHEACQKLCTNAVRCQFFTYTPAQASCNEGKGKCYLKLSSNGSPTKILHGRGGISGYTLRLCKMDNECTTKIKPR
Target sequence (P03951 388-625 limits assumed): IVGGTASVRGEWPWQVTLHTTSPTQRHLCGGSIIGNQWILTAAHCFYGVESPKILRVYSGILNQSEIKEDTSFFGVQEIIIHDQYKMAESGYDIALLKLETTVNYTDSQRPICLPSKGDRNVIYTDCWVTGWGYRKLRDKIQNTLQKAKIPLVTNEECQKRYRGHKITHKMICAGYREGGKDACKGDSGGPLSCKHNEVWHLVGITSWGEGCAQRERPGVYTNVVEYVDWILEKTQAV
FXIIa inh: factor XIIa (human) inhibition | P00748 | purified FXIIa, Boc-QGR-AMC fluorogenic substrate, 2 h | inhibition, % at 5 µM | 0.3% of 220,000 active; in the data active means inhibition above about 40%;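 further: 0% = enzyme with no compound and 100% = blank without enzyme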
Furin inhibitor: human furin inhibition; P09958; purified furin, fluorogenic substrate cleavage; inhibition, % at 20 µM or 30 µM; 0.061% of 220,000 active; AID 463115; in the data active means inhibition above about 25%
KLK5 inh: kallikrein 5 (human) inhibition; recombinant hK5, fluorogenic AMC substrate cleavage; 0.59% of 210,000 active; Q9Y337; AID 873; inhibition, % at 5 µM;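 active means inhibition of 40% or more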;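 further: 0% = enzyme controls without compound and 100% = no-enzyme blanks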
m-calpain inh: blocks pig calpain II enzyme activity. AID 1236. 0.37% of 220,000 active. inhibition, % at 16 µM. purified calpain II, fluorogenic peptide substrate, 30 min;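 active means inhibition above about 50%, limit read from the data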
The depositor's hits bear a star.

CC(Sc1nnnn1-c1ccccc1)C(=O)Nc1ccccc1-c1ccccc1 (centres undefined) was read as Thrombin inh -3.4, FXIa inh 1536 2.5, FXIIa inh 3.3, Furin inhibitor 3.8, KLK5 inh -9.1 and m-calpain inh 18.4.
`O=C(Nc1cccc2c1CCCC2)c1cc([N+](=O)[O-])cc([N+](=O)[O-])c1` gave Thrombin inh 4.3, FXIa inh 1536 9.3, FXIIa inh 17.7, Furin inhibitor -33.7, KLK5 inh -2.2 and m-calpain inh 33.4.
`CCOc1ccccc1Cn1c(=O)sc2ccccc21` gave Thrombin inh -1.7, FXIa inh 1536 -3.2, FXIIa inh 3.2, Furin inhibitor -20.9, KLK5 inh -4.1 and m-calpain inh 51.0*.
Screening CCOC(=O)Cn1c(=NC(=O)C2CC2)sc2c(C)cc(C)cc21 returned Thrombin inh 17.4, FXIa inh 1536 27.8, FXIIa inh 29.0, Furin inhibitor 0.4, KLK5 inh 41.1* and m-calpain inh 14.3.
For Cc1ccc(-c2nn(CC(=O)N3CCOCC3)c(=O)c3ccccc23)cc1S(=O)(=O)N(C)C the results were Thrombin inh 3.6, FXIa inh 1536 4.1, FXIIa inh 13.6, Furin inhibitor -3.7, KLK5 inh 4.3 and m-calpain inh -2.0.
`NC(=O)c1c(NC(=O)Cn2nc(C(=O)O)c3ccccc3c2=O)sc2c1CCCC2` gave Thrombin inh 98.7*, FXIa inh 1536 21.5, FXIIa inh 32.2, Furin inhibitor -3.8, KLK5 inh 33.7 and m-calpain inh -6.9.
O=C(CSc1nnc(-c2cccc(S(=O)(=O)N3CCCCC3)c2)o1)c1ccc[nH]1 was read as Thrombin inh -4.4, FXIa inh 1536 7.9, FXIIa inh -2.1, Furin inhibitor -6.4, KLK5 inh -16.2 and m-calpain inh -385.3.
Screening OCCC1CN(Cc2nc(-c3ccc(F)cc3)cs2)CCN1CCc1ccccc1 (centres undefined) returned Thrombin inh -7.5, FXIa inh 1536 -4.1, FXIIa inh 5.1, Furin inhibitor -14.3 and m-calpain inh -14.2.
For CC(=O)NNC(=O)c1nc(-c2ccccc2)c(C)o1 the results were Thrombin inh 2.2, FXIa inh 1536 -0.4, FXIIa inh 8.8, Furin inhibitor -8.7, KLK5 inh -4.7 and m-calpain inh -7.6.
CCOC(=O)C(C)Sc1ncnc2c1c(-c1ccccc1)cn2-c1ccc(OC)cc1 (centres undefined) was read as Thrombin inh -8.2, FXIa inh 1536 -1.4, FXIIa inh 4.8, Furin inhibitor -14.9, KLK5 inh 1.9 and m-calpain inh -1.6.
`Cc1cccc(C)c1N(CC(=O)Nc1cc(Cl)ccc1Oc1ccccc1)S(C)(=O)=O` gave Thrombin inh -1.1, FXIa inh 1536 20.5, FXIIa inh 22.1, Furin inhibitor -16.1, KLK5 inh -11.1 and m-calpain inh 52.0*.
For COc1cc(/C=N/Nc2cc(C)nc(NS(=O)(=O)c3ccccc3)n2)ccc1O the results were Thrombin inh 25.7, FXIa inh 1536 66.7*, FXIIa inh 37.4, Furin inhibitor 10.3, KLK5 inh 23.0 and m-calpain inh 5.6.
For O=C1C=C(NCc2ccc(Cl)c(Cl)c2)CC1 the results were Thrombin inh -3.4, FXIa inh 1536 -4.4, FXIIa inh 6.0, Furin inhibitor -13.8, KLK5 inh -4.3 and m-calpain inh -17.5.
For O=C1NN(c2ccccc2)C(=O)/C1=C\c1cccc(OC(=O)c2cccs2)c1 the results were Thrombin inh -0.1, FXIa inh 1536 48.8*, FXIIa inh -0.9, Furin inhibitor -0.2, KLK5 inh 5.3 and m-calpain inh -0.4.
For C=CCn1cnc2sc(C(=O)Nc3ccccc3OC)c(C)c2c1=O the results were Thrombin inh -6.9, FXIa inh 1536 -3.5, FXIIa inh 7.7, Furin inhibitor -26.8, KLK5 inh 0.1 and m-calpain inh -111.9.
COc1cccc(C(=O)C2CCCN(CC3=Cc4cc(OC)ccc4OC3)C2)c1 (centres undefined) was read as Thrombin inh 9.6, FXIa inh 1536 14.7, FXIIa inh 22.4, Furin inhibitor 7.0 and m-calpain inh 21.6.
Screening CCC(=O)Nc1cccc(C(=O)OCc2cccc([N+](=O)[O-])c2)c1 returned Thrombin inh 40.8*, FXIa inh 1536 26.5, FXIIa inh 26.8, Furin inhibitor -15.1, KLK5 inh 68.2* and m-calpain inh 21.1.
Screening O=C(CN1C(=O)c2ccccc2C1=O)Nc1sc2c(c1C(=O)NCc1ccco1)CCCC2 returned Thrombin inh -5.0, FXIa inh 1536 -0.9, FXIIa inh 4.2, Furin inhibitor 28.5*, KLK5 inh -10.8 and m-calpain inh -68.9.
Screening COc1ccc(OC)c(Cc2nnc(CCC(=O)N3CCC(N4CCCCC4)CC3)o2)c1 returned Thrombin inh 23.2, FXIa inh 1536 29.5, FXIIa inh 31.5, Furin inhibitor -3.2, KLK5 inh 44.4* and m-calpain inh -18.1.
`COCCCNC(=O)/C(=C\c1cccn1C)NC(=O)c1cccs1` gave Thrombin inh 49.9*, FXIa inh 1536 15.4, FXIIa inh 15.0, Furin inhibitor 23.7, KLK5 inh 16.1 and m-calpain inh 27.9.
CCNC(=O)/C(C#N)=C/c1c(N(Cc2ccccc2)Cc2ccccc2)nc2ccccn2c1=O was read as Thrombin inh -1.0, FXIa inh 1536 -2.2, FXIIa inh 7.3, Furin inhibitor 3.3, KLK5 inh 12.5 and m-calpain inh 22.2.
For CCN(CC(O)Cn1c2ccccc2c2ccccc21)S(=O)(=O)c1ccc(F)cc1 (centres undefined) the results were Thrombin inh 2.2, FXIa inh 1536 -6.3, FXIIa inh -8.7, Furin inhibitor -5.8, KLK5 inh -15.4 and m-calpain inh 69.4*.
For CNC(=O)/C(C#N)=C/c1c(N(Cc2ccccc2)Cc2ccccc2)nc2c(C)cccn2c1=O the results were Thrombin inh 24.6, FXIa inh 1536 9.6, FXIIa inh 24.3, Furin inhibitor -4.0, KLK5 inh 49.5* and m-calpain inh 19.6.
`Cc1ccnc2nc(C(=O)OCC(=O)Nc3ccccc3C(C)(C)C)nn12` gave Thrombin inh -7.3, FXIa inh 1536 -1.2, FXIIa inh 6.7, Furin inhibitor -29.3, KLK5 inh 1.3 and m-calpain inh -26.7.
COc1ccccc1-n1c2c(cc(C(=O)N3CCC(C)CC3)c1=O)C(=O)CC(C)(C)C2 was read as Thrombin inh 10.3, FXIa inh 1536 17.4, FXIIa inh 37.9, Furin inhibitor -1.2, KLK5 inh 52.3* and m-calpain inh 8.4.
For COC(=O)c1ccc2c(=O)n(Cc3ccco3)c(SCC(=O)Nc3cc(C)on3)nc2c1 the results were Thrombin inh -6.3, FXIa inh 1536 -6.4, FXIIa inh 0.7, Furin inhibitor -12.1, KLK5 inh -5.8 and m-calpain inh 5.4.
`Cn1c(CSCc2ccccc2Cl)n[nH]c1=S` gave Thrombin inh -5.8, FXIa inh 1536 -0.2, FXIIa inh 5.7, Furin inhibitor -17.6, KLK5 inh 4.2 and m-calpain inh 34.4.
`COCCNC(=O)CSc1nc2ccccc2c(=O)n1CCC(=O)NCCc1ccc(OC)c(OC)c1` gave Thrombin inh 12.2, FXIa inh 1536 1.9, FXIIa inh 8.6, Furin inhibitor -7.2, KLK5 inh 4.6 and m-calpain inh 38.1.

Screens from PubChem BioAssay.
